Experimental data: ChEMBL document CHEMBL5356993, “Novel pyrazolo[3,4-d]pyrimidine derivatives: design, synthesis, anticancer evaluation, VEGFR-2 inhibition, and antiangiogenic activity” (RSC Med Chem, 2023)

Key:
Assay type in all cases: functional
Conditions in all cases: read-out: GI
SNB-19 = test: Antiproliferative activity against human SNB-19 cells assessed as cell growth inhibition at 10 uM incubated for 48 hrs by SRB assay relative to control
Procedure, shortened: (§1)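 Cells pre-incubated 24 h at 37°C, 5% CO2, then exposed to compound (DMSO stock diluted in medium with 50 µg/mL gentamicin) for 48 h. Adherent cells fixed with cold TCA (final 10%, 60 min, 4°C); suspension cells fixed with 16% TCA final. Stained with 0.4% SRB in 1% acetic acid for 10 min, dye solubilized in 10 mM Trizma base, absorbance read at 515 nm. Growth calculated against time-zero and untreated control plates.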

SN12C = test: Antiproliferative activity against human SN12C cells assessed as cell growth inhibition at 10 uM incubated for 48 hrs by SRB assay relative to control
KM12 = test: Antiproliferative activity against human KM12 cells assessed as cell growth inhibition at 10 uM incubated for 48 hrs by SRB assay relative to control
Procedure, shortened: (§2)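 Cells plated in 96-well plates at […] cells/well and preincubated 24 h at 37 °C, 5% CO2. Time-zero plates were TCA-fixed. Compound was diluted in medium with 50 µg/mL gentamicin and cells exposed for 48 h. Adherent cells fixed with 10% final TCA; suspension cells with 16% final TCA. Plates stained with 0.4% SRB in 1% acetic acid, dye solubilized in 10 mM Trizma, absorbance read at 515 nm. Percent growth calculated against time-zero and control.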

HCT-15 = test: Antiproliferative activity against human HCT-15 cells assessed as cell growth inhibition at 10 uM incubated for 48 hrs by SRB assay relative to control
MOLT-4 = test: Antiproliferative activity against human MOLT-4 cells assessed as cell growth inhibition at 10 uM incubated for 48 hrs by SRB assay relative to control
NCI-H522 = test: Antiproliferative activity against human NCI-H522 cells assessed as cell growth inhibition at 10 uM incubated for 48 hrs by SRB assay relative to control; procedure, shortened: as §2
SK-MEL-28 = test: Antiproliferative activity against human SK-MEL-28 cells assessed as cell growth inhibition at 10 uM incubated for 48 hrs by SRB assay relative to control; procedure, shortened: as §2
786-0 = test: Antiproliferative activity against human 786-0 cells assessed as cell growth inhibition at 10 uM incubated for 48 hrs by SRB assay relative to control
SNB-75 = test: Antiproliferative activity against human SNB-75 cells assessed as cell growth inhibition at 10 uM incubated for 48 hrs by SRB assay relative to control; procedure, shortened: as §1
NCI-H23 = test: Antiproliferative activity against human NCI-H23 cells assessed as cell growth inhibition at 10 uM incubated for 48 hrs by SRB assay relative to control
PC-3 = test: Antiproliferative activity against human PC-3 cells assessed as cell growth inhibition at 10 uM incubated for 48 hrs by SRB assay relative to control
TK-10 = test: Antiproliferative activity against human TK-10 cells assessed as cell growth inhibition at 10 uM incubated for 48 hrs by SRB assay relative to control; procedure, shortened: as §1
RPMI-8226 = test: Antiproliferative activity against human RPMI-8226 cells assessed as cell growth inhibition at 10 uM incubated for 48 hrs by SRB assay relative to control
HCC 2998 = test: Antiproliferative activity against human HCC 2998 cells assessed as cell growth inhibition at 10 uM incubated for 48 hrs by SRB assay relative to control
OVCAR-8 = test: Antiproliferative activity against human OVCAR-8 cells assessed as cell growth inhibition at 10 uM incubated for 48 hrs by SRB assay relative to control
HCT-116 = test: Antiproliferative activity against human HCT-116 cells assessed as cell growth inhibition at 10 uM incubated for 48 hrs by SRB assay relative to control
HOP-92 = test: Antiproliferative activity against human HOP-92 cells assessed as cell growth inhibition at 10 uM incubated for 48 hrs by SRB assay relative to control; procedure, shortened: as §2
MDA-MB-435 = test: Antiproliferative activity against human MDA-MB-435 cells assessed as cell growth inhibition at 10 uM incubated for 48 hrs by SRB assay relative to control
SF-539 = test: Antiproliferative activity against human SF-539 cells assessed as cell growth inhibition at 10 uM incubated for 48 hrs by SRB assay relative to control; procedure, shortened: as §2
Malme-3M = test: Antiproliferative activity against human Malme-3M cells assessed as cell growth inhibition at 10 uM incubated for 48 hrs by SRB assay relative to control
HT-29 = test: Antiproliferative activity against human HT-29 cells assessed as cell growth inhibition at 10 uM incubated for 48 hrs by SRB assay relative to control; procedure, shortened: as §2
SF-295 = test: Antiproliferative activity against human SF-295 cells assessed as cell growth inhibition at 10 uM incubated for 48 hrs by SRB assay relative to control; procedure, shortened: as §2
ACHN = test: Antiproliferative activity against human ACHN cells assessed as cell growth inhibition at 10 uM incubated for 48 hrs by SRB assay relative to control
U-251 = test: Antiproliferative activity against human U-251 cells assessed as cell growth inhibition at 10 uM incubated for 48 hrs by SRB assay relative to control; procedure, shortened: as §1
A549 = test: Antiproliferative activity against human A549 cells assessed as cell growth inhibition at 10 uM incubated for 48 hrs by SRB assay relative to control
OVCAR-3 = test: Antiproliferative activity against human OVCAR-3 cells assessed as cell growth inhibition at 10 uM incubated for 48 hrs by SRB assay relative to control; procedure, shortened: as §2
NCI-H226 = test: Antiproliferative activity against human NCI-H226 cells assessed as cell growth inhibition at 10 uM incubated for 48 hrs by SRB assay relative to control; procedure, shortened: as §2
A498 = test: Antiproliferative activity against human A498 cells assessed as cell growth inhibition at 10 uM incubated for 48 hrs by SRB assay relative to control; procedure, shortened: as §2
LOX IMVI = test: Antiproliferative activity against human LOX IMVI cells assessed as cell growth inhibition at 10 uM incubated for 48 hrs by SRB assay relative to control
HL-60(TB) = test: Antiproliferative activity against human HL-60(TB) cells assessed as cell growth inhibition at 10 uM incubated for 48 hrs by SRB assay relative to control
Procedure, shortened: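 Cells were plated at […] cells/well and preincubated 24 h at 37°C, 5% CO2, with time-zero plates TCA-fixed. Compound was diluted from DMSO stock in medium with 50 µg/mL gentamicin, then exposed for 48 h. Settled suspension cells were fixed with 80% TCA (final 16%), stained with 0.4% SRB and solubilized in 10 mM Trizma, A515. Growth was taken relative to Tz and control.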

OVCAR-4 = test: Antiproliferative activity against human OVCAR-4 cells assessed as cell growth inhibition at 10 uM incubated for 48 hrs by SRB assay relative to control
SF-268 = test: Antiproliferative activity against human SF-268 cells assessed as cell growth inhibition at 10 uM incubated for 48 hrs by SRB assay relative to control

COc1ccc(/C=C/C(=O)c2ccc(-n3c(C)nc4c(cnn4-c4ccccc4)c3=O)cc2)cc1
inhibition of growth at 10 µM (SNB-19): 18.2% | inhibition of growth at 10 µM (SN12C): 18.4% | inhibition of growth at 10 µM (KM12): 68.4% | inhibition of growth at 10 µM (HCT-15): 46.5% | inhibition of growth at 10 µM (MOLT-4): 55.3% | inhibition of growth at 10 µM (NCI-H522): 42.6% | inhibition of growth at 10 µM (SK-MEL-28): < 15% | inhibition of growth at 10 µM (786-0): 15.4% | inhibition of growth at 10 µM (SNB-75): < 15% | inhibition of growth at 10 µM (NCI-H23): 27.6% | inhibition of growth at 10 µM (PC-3): 34.9% | inhibition of growth at 10 µM (TK-10): < 15% | inhibition of growth at 10 µM (RPMI-8226): > 100% | inhibition of growth at 10 µM (HCC 2998): < 15% | inhibition of growth at 10 µM (OVCAR-8): 16.6% | inhibition of growth at 10 µM (HCT-116): 90.3% | inhibition of growth at 10 µM (HOP-92): < 15% | inhibition of growth at 10 µM (MDA-MB-435): 88.8% | inhibition of growth at 10 µM (SF-539): 22.4% | inhibition of growth at 10 µM (Malme-3M): 39.5% | inhibition of growth at 10 µM (HT-29): 28.5% | inhibition of growth at 10 µM (SF-295): 34.5% | inhibition of growth at 10 µM (ACHN): 29% | inhibition of growth at 10 µM (U-251): 25.9% | inhibition of growth at 10 µM (A549): < 15% | inhibition of growth at 10 µM (OVCAR-3): 39% | inhibition of growth at 10 µM (NCI-H226): 29.4% | inhibition of growth at 10 µM (A498): < 15% | inhibition of growth at 10 µM (LOX IMVI): 56% | inhibition of growth at 10 µM (HL-60(TB)): 55.3% | inhibition of growth at 10 µM (OVCAR-4): 34.3% | inhibition of growth at 10 µM (SF-268): < 15%

Cc1nc2c(cnn2-c2ccccc2)c(=O)n1-c1ccc(NC(=O)c2ccccc2)cc1
inhibition of growth at 10 µM (SNB-19): 23.6% | inhibition of growth at 10 µM (SN12C): 24.3% | inhibition of growth at 10 µM (KM12): 24.7% | inhibition of growth at 10 µM (HCT-15): 20.2% | inhibition of growth at 10 µM (MOLT-4): 68.1% | inhibition of growth at 10 µM (NCI-H522): 20.7% | inhibition of growth at 10 µM (SK-MEL-28): < 15% | inhibition of growth at 10 µM (786-0): 20.4% | inhibition of growth at 10 µM (SNB-75): 43.2% | inhibition of growth at 10 µM (NCI-H23): 45.5% | inhibition of growth at 10 µM (PC-3): 29.5% | inhibition of growth at 10 µM (TK-10): 18.6% | inhibition of growth at 10 µM (RPMI-8226): 43.6% | inhibition of growth at 10 µM (HCC 2998): < 15% | inhibition of growth at 10 µM (OVCAR-8): 38.4% | inhibition of growth at 10 µM (HCT-116): 41.9% | inhibition of growth at 10 µM (HOP-92): 29.2% | inhibition of growth at 10 µM (MDA-MB-435): 27.2% | inhibition of growth at 10 µM (SF-539): 19.8% | inhibition of growth at 10 µM (Malme-3M): 29.8% | inhibition of growth at 10 µM (HT-29): 25.2% | inhibition of growth at 10 µM (SF-295): 46.5% | inhibition of growth at 10 µM (ACHN): 36.7% | inhibition of growth at 10 µM (U-251): < 15% | inhibition of growth at 10 µM (A549): 28.9% | inhibition of growth at 10 µM (OVCAR-3): 16.8% | inhibition of growth at 10 µM (NCI-H226): 44.7% | inhibition of growth at 10 µM (A498): < 15% | inhibition of growth at 10 µM (LOX IMVI): 26.8% | inhibition of growth at 10 µM (HL-60(TB)): 18.5% | inhibition of growth at 10 µM (OVCAR-4): 53.2% | inhibition of growth at 10 µM (SF-268): 21.5%
